The source of these data is ChEMBL document CHEMBL1275458, “First molecular characterization of group B streptococci with reduced penicillin susceptibility” (2008).

In experiment [1] the test system is Streptococcus agalactiae. Nature of the experiment: Antimicrobial activity against penicillin-resistant Streptococcus agalactiae B516 by agar dilution method. The format is functional. The method in brief:
(§1)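 Agar dilution MICs run per the CLSI recommendation. S. pneumoniae ATCC 49619 was included as the quality control strain. β-lactams tested were penicillin G, penicillin V, ampicillin, oxacillin, cefazolin, cefepime, cefotaxime, ceftizoxime and meropenem. Test strains were S. agalactiae clinical sputum isolates and ATCC strains BAA-611 and 12403.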
Background: Agar dilution tests growth on a series of plates holding different concentrations.

Experiment [2] concerns Streptococcus agalactiae. Nature of the experiment: Antimicrobial activity against penicillin-resistant Streptococcus agalactiae B7 by agar dilution method. The format is functional. The method in brief:
as §1

Experiment [3] deals with Streptococcus agalactiae. Nature of the experiment: Antimicrobial activity against penicillin-resistant Streptococcus agalactiae B502 by agar dilution method. Type of experiment: functional. The procedure, abridged: as §1
Experiment [4] has as its system Streptococcus agalactiae. The experiment in a line: Antimicrobial activity against penicillin-resistant Streptococcus agalactiae ATCC BAA-611 harboring PBP-2X V405A mutant gene by agar dilution method. The format is functional. The procedure, abridged:
as §1

Experiment [5] relates to Streptococcus agalactiae. Nature of the experiment: Antimicrobial activity against penicillin-resistant Streptococcus agalactiae B40 by agar dilution method. Type of experiment: functional. The method in brief: as §1
For experiment [6], the system named is Streptococcus agalactiae. Nature of the experiment: Antimicrobial activity against penicillin-resistant Streptococcus agalactiae B8 by agar dilution method. Type of experiment: functional. The procedure, abridged:
as §1

Experiment [7] has as its system Streptococcus agalactiae. The experiment in a line: Antimicrobial activity against penicillin-resistant Streptococcus agalactiae B503 by agar dilution method. The format is functional. The method in brief: as §1
Experiment [8] relates to Streptococcus agalactiae. The experiment in a line: Antimicrobial activity against penicillin-resistant Streptococcus agalactiae B10 by agar dilution method. Type of experiment: functional. The procedure, abridged: as §1
The test system of experiment [9] is Streptococcus agalactiae. The experiment in a line: Antimicrobial activity against penicillin-resistant Streptococcus agalactiae B12 by agar dilution method. Type of experiment: functional. The procedure, abridged: as §1
For a further experiment, the system named is Streptococcus pneumoniae. Nature of the experiment: Antimicrobial activity against Streptococcus pneumoniae ATCC 49619 by agar dilution method. The format is functional. The method in brief:
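MIC by agar dilution per CLSI recommendations. The strain is a penicillin-susceptible S. pneumoniae quality-control strain, run alongside the clinical GBS isolates. β-lactams tested were penicillin G, penicillin V, ampicillin, oxacillin, cefazolin, cefepime, cefotaxime, ceftizoxime and meropenem.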

The subject of experiment [10] is Streptococcus agalactiae. Nature of the experiment: Antimicrobial activity against penicillin-resistant Streptococcus agalactiae B60 by agar dilution method. Type of experiment: functional. The procedure, abridged: as §1
Experiment [11] has as its system Streptococcus agalactiae. The experiment in a line: Antimicrobial activity against penicillin-resistant Streptococcus agalactiae B1 by agar dilution method. Type of experiment: functional. The method in brief: as §1
Experiment [12] relates to Streptococcus agalactiae. The experiment in a line: Antimicrobial activity against penicillin-resistant Streptococcus agalactiae ATCC BAA-611 harboring PBP-2X Q557E mutant gene by agar dilution method. The format is functional. The procedure, abridged: as §1
Experiment [13] relates to Streptococcus agalactiae. Nature of the experiment: Antimicrobial activity against penicillin-resistant Streptococcus agalactiae B514 by agar dilution method. Type of experiment: functional. The method in brief: as §1
Experiment [14] has as its system Streptococcus agalactiae. Nature of the experiment: Antimicrobial activity against penicillin-resistant Streptococcus agalactiae B6 by agar dilution method. The format is functional. The method in brief: as §1
The test system of experiment [15] is Streptococcus agalactiae. The experiment in a line: Antimicrobial activity against penicillin-resistant Streptococcus agalactiae B68 by agar dilution method. Type of experiment: functional. The procedure, abridged: as §1
Experiment [16] has as its system Streptococcus agalactiae. The experiment in a line: Antimicrobial activity against penicillin-resistant Streptococcus agalactiae B513 by agar dilution method. The format is functional. The procedure, abridged: as §1
Experiment [17] has as its system Streptococcus agalactiae. The experiment in a line: Antimicrobial activity against penicillin-susceptible Streptococcus agalactiae ATCC BAA-611 by agar dilution method.
In experiment [18] the test system is Streptococcus agalactiae. Nature of the experiment: Antimicrobial activity against penicillin-susceptible Streptococcus agalactiae ATCC 12403 by agar dilution method.

For orientation: MIC means the least concentration at which growth counts as inhibited.

In brackets after ≈: the same amount, converted by molar mass.

Regarding `Cc1onc(-c2ccccc2)c1C(=O)N[C@@H]1C(=O)N2[C@@H]1SC(C)(C)[C@@H]2C(=O)O` [OXACILLIN], the MIC with Streptococcus agalactiae [1] is 4 µg/mL (≈ 9.96 µM); in the experiment with Streptococcus agalactiae [2], 2 µg/mL (≈ 4.98 µM); in the experiment with Streptococcus agalactiae [3], 4 µg/mL (≈ 9.96 µM); against Streptococcus agalactiae [4] it was 2 µg/mL (≈ 4.98 µM); in the experiment with Streptococcus agalactiae [5] it was 8 µg/mL (≈ 19.9 µM); with Streptococcus agalactiae [6], 4 µg/mL (≈ 9.96 µM). Further, the MIC worked out at 2 µg/mL (≈ 4.98 µM) in the experiment on Streptococcus agalactiae [7]; 4 µg/mL (≈ 9.96 µM) with Streptococcus agalactiae [8]; 4 µg/mL (≈ 9.96 µM) in the experiment with Streptococcus agalactiae [9]; 1 µg/mL (≈ 2.49 µM) against Streptococcus pneumoniae; 4 µg/mL (≈ 9.96 µM) against Streptococcus agalactiae [10]; 4 µg/mL (≈ 9.96 µM) with Streptococcus agalactiae [11]. In addition, the minimal inhibitory concentration (MIC) in the experiment with Streptococcus agalactiae [12] turned out to be 4 µg/mL (≈ 9.96 µM); against Streptococcus agalactiae [13] it was 4 µg/mL (≈ 9.96 µM); with Streptococcus agalactiae [14], 4 µg/mL (≈ 9.96 µM); with Streptococcus agalactiae [15], 4 µg/mL (≈ 9.96 µM); against Streptococcus agalactiae [16], 8 µg/mL (≈ 19.9 µM); in the experiment on Streptococcus agalactiae [17], 0.25 µg/mL (≈ 0.623 µM). The same molecule had an MIC with Streptococcus agalactiae [18] of 0.25 µg/mL (≈ 0.623 µM).

As to `CC1(C)S[C@@H]2[C@H](NC(=O)Cc3ccccc3)C(=O)N2[C@H]1C(=O)O` [PENICILLIN G], the MIC worked out at 0.25 µg/mL (≈ 0.748 µM) with Streptococcus agalactiae [1]; 0.25 µg/mL (≈ 0.748 µM) in the experiment with Streptococcus agalactiae [2]; 0.5 µg/mL (≈ 1.5 µM) in the experiment on Streptococcus agalactiae [3]; 0.25 µg/mL (≈ 0.748 µM) with Streptococcus agalactiae [4]; 0.5 µg/mL (≈ 1.5 µM) in the experiment on Streptococcus agalactiae [5]; 0.25 µg/mL (≈ 0.748 µM) in the experiment on Streptococcus agalactiae [6]. For the same molecule, the MIC with Streptococcus agalactiae [7] came out at 0.25 µg/mL (≈ 0.748 µM); against Streptococcus agalactiae [8] it was 0.5 µg/mL (≈ 1.5 µM); in the experiment on Streptococcus agalactiae [9], 0.25 µg/mL (≈ 0.748 µM); with Streptococcus pneumoniae, 0.25 µg/mL (≈ 0.748 µM); against Streptococcus agalactiae [10] it was 0.25 µg/mL (≈ 0.748 µM); with Streptococcus agalactiae [11], 0.5 µg/mL (≈ 1.5 µM). In addition, the MIC in the experiment on Streptococcus agalactiae [12] was determined as 0.5 µg/mL (≈ 1.5 µM); in the experiment on Streptococcus agalactiae [13], 0.25 µg/mL (≈ 0.748 µM); with Streptococcus agalactiae [14], 0.25 µg/mL (≈ 0.748 µM); with Streptococcus agalactiae [15], 0.5 µg/mL (≈ 1.5 µM); in the experiment with Streptococcus agalactiae [16], 1 µg/mL (≈ 2.99 µM); against Streptococcus agalactiae [17] it was 0.06 µg/mL (≈ 0.179 µM). For the same molecule, the lowest concentration to inhibit growth in the experiment with Streptococcus agalactiae [18] (MIC) was 0.06 µg/mL (≈ 0.179 µM).

As to `C[C@@H](O)[C@H]1C(=O)N2C(C(=O)O)=C(S[C@@H]3CN[C@H](C(=O)N(C)C)C3)[C@H](C)[C@H]12` [MEROPENEM], the minimal inhibitory concentration (MIC) against Streptococcus agalactiae [1] stood at 0.12 µg/mL (≈ 0.313 µM); with Streptococcus agalactiae [2], 0.25 µg/mL (≈ 0.652 µM); against Streptococcus agalactiae [3], 0.25 µg/mL (≈ 0.652 µM); in the experiment with Streptococcus agalactiae [4], 0.12 µg/mL (≈ 0.313 µM); in the experiment with Streptococcus agalactiae [5], 0.06 µg/mL (≈ 0.156 µM); against Streptococcus agalactiae [6], 0.12 µg/mL (≈ 0.313 µM). Besides, the MIC with Streptococcus agalactiae [7] was found to be 0.12 µg/mL (≈ 0.313 µM); against Streptococcus agalactiae [8], 0.06 µg/mL (≈ 0.156 µM); against Streptococcus agalactiae [9], 0.25 µg/mL (≈ 0.652 µM); against Streptococcus pneumoniae, 0.06 µg/mL (≈ 0.156 µM); with Streptococcus agalactiae [10], 0.12 µg/mL (≈ 0.313 µM); against Streptococcus agalactiae [11], 0.06 µg/mL (≈ 0.156 µM). Besides, the minimum inhibitory concentration (MIC) was 0.12 µg/mL (≈ 0.313 µM) in the experiment on Streptococcus agalactiae [12]; 0.25 µg/mL (≈ 0.652 µM) in the experiment on Streptococcus agalactiae [13]; 0.06 µg/mL (≈ 0.156 µM) with Streptococcus agalactiae [14]; 0.12 µg/mL (≈ 0.313 µM) in the experiment with Streptococcus agalactiae [15]; 0.25 µg/mL (≈ 0.652 µM) against Streptococcus agalactiae [16]; 0.03 µg/mL (≈ 0.0782 µM) in the experiment with Streptococcus agalactiae [17]. In the experiment with Streptococcus agalactiae [18], this molecule came in with an MIC of 0.03 µg/mL (≈ 0.0782 µM).

For `CC1(C)S[C@@H]2[C@H](NC(=O)COc3ccccc3)C(=O)N2[C@H]1C(=O)O` [PENICILLIN V], the MIC against Streptococcus agalactiae [1] amounted to 0.25 µg/mL (≈ 0.713 µM); against Streptococcus agalactiae [2] it was 0.12 µg/mL (≈ 0.342 µM); in the experiment with Streptococcus agalactiae [3], 0.25 µg/mL (≈ 0.713 µM); in the experiment on Streptococcus agalactiae [4], 0.12 µg/mL (≈ 0.342 µM); against Streptococcus agalactiae [5], 0.5 µg/mL (≈ 1.43 µM); with Streptococcus agalactiae [6], 0.25 µg/mL (≈ 0.713 µM). Also, the MIC came out at 0.12 µg/mL (≈ 0.342 µM) in the experiment on Streptococcus agalactiae [7]; 0.25 µg/mL (≈ 0.713 µM) in the experiment with Streptococcus agalactiae [8]; 0.5 µg/mL (≈ 1.43 µM) against Streptococcus agalactiae [9]; 0.5 µg/mL (≈ 1.43 µM) in the experiment with Streptococcus pneumoniae; 0.25 µg/mL (≈ 0.713 µM) with Streptococcus agalactiae [10]; 0.25 µg/mL (≈ 0.713 µM) in the experiment with Streptococcus agalactiae [11]. The minimum inhibitory concentration (MIC) was determined as 0.5 µg/mL (≈ 1.43 µM) in the experiment on Streptococcus agalactiae [12]; 0.25 µg/mL (≈ 0.713 µM) against Streptococcus agalactiae [13]; 0.5 µg/mL (≈ 1.43 µM) in the experiment with Streptococcus agalactiae [14]; 0.25 µg/mL (≈ 0.713 µM) against Streptococcus agalactiae [15]; 1 µg/mL (≈ 2.85 µM) against Streptococcus agalactiae [16]; 0.03 µg/mL (≈ 0.0856 µM) against Streptococcus agalactiae [17]. For the same molecule, in the experiment on Streptococcus agalactiae [18], the MIC was 0.03 µg/mL (≈ 0.0856 µM).

Turning to `CO/N=C(\C(=O)N[C@@H]1C(=O)N2C(C(=O)O)=CCS[C@H]12)c1csc(N)n1` [CEFTIZOXIME], the MIC stood at 16 µg/mL (≈ 41.7 µM) with Streptococcus agalactiae [1]; 4 µg/mL (≈ 10.4 µM) in the experiment on Streptococcus agalactiae [2]; 16 µg/mL (≈ 41.7 µM) against Streptococcus agalactiae [3]; 16 µg/mL (≈ 41.7 µM) against Streptococcus agalactiae [4]; 32 µg/mL (≈ 83.5 µM) in the experiment with Streptococcus agalactiae [5]; 64 µg/mL (≈ 167 µM) with Streptococcus agalactiae [6]. The MIC in the experiment on Streptococcus agalactiae [7] turned out to be 16 µg/mL (≈ 41.7 µM); in the experiment on Streptococcus agalactiae [8], 16 µg/mL (≈ 41.7 µM); in the experiment on Streptococcus agalactiae [9], 32 µg/mL (≈ 83.5 µM); in the experiment on Streptococcus pneumoniae it was 0.12 µg/mL (≈ 0.313 µM); in the experiment on Streptococcus agalactiae [10], 32 µg/mL (≈ 83.5 µM); against Streptococcus agalactiae [11], 128 µg/mL (≈ 334 µM). Moreover, the MIC against Streptococcus agalactiae [12] was 32 µg/mL (≈ 83.5 µM); in the experiment on Streptococcus agalactiae [13], 32 µg/mL (≈ 83.5 µM); in the experiment on Streptococcus agalactiae [14], 32 µg/mL (≈ 83.5 µM); with Streptococcus agalactiae [15], 4 µg/mL (≈ 10.4 µM); against Streptococcus agalactiae [16] it was 64 µg/mL (≈ 167 µM); in the experiment with Streptococcus agalactiae [17] it was 0.12 µg/mL (≈ 0.313 µM). This molecule came in with an MIC in the experiment with Streptococcus agalactiae [18] of 0.12 µg/mL (≈ 0.313 µM).
